Experimental data from article PMC6959540 (Nuclear medicine and biology, 2012).

What was measured:
[1] = biological target: T1, hTRPV1 (Homo sapiens, UniProt Q8NER1); assay: ^45Ca^2+ uptake in CHO-hTRPV1 cells; type: cell-based
Outline: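 Tet-Off CHO-hTRPV1 cells at 50–70% confluency were induced 48 h without tetracycline. Assay medium was DMEM with BSA 0.25 mg/mL, 45Ca2+ 37 kBq/mL and increasing ligand concentrations. Antagonism wells also held capsaicin 75 nM; full-agonist reference was capsaicin 300 nM. After 5 min at 37 °C, cells were washed, lysed in RIPA buffer and scintillation-counted. Each point is the mean of four wells, fitted with the Hill equation.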

[2] = biological target: T1, hTRPV1; assay: [^3H]RTX competition binding on CHO cells transfected with hTRPV1; conditions: read-out: binding affinity (Kd), [^3H]RTX as radioligand
Outline: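 Stable Tet-Off CHO cells expressing human TRPV1 were induced 48 h in tetracycline-free medium, harvested and pelleted. Assay mix: DPBS with Ca2+/Mg2+, BSA 0.25 mg/mL, [3H]RTX 100 pM and varying competitor concentrations; 100 nM unlabelled RTX defined nonspecific binding. Incubation 60 min at 37 °C, ice-cooled, glycoprotein added, membranes pelleted by centrifugation. Pellets and supernatant were scintillation-counted and Ki fitted with the Hill equation.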

[3] = biological target: T2, rTRPV1 (Rattus norvegicus, UniProt O35433); assay: [^3H]RTX competition binding on CHO cells transfected with rTRPV1; conditions: read-out: binding affinity (Kd), [^3H]RTX as radioligand
Outline: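 A stable Tet-Off CHO line with rat TRPV1 was induced for 48 h in tetracycline-free medium, harvested and pelleted, and pellets were stored at −20 °C. Binding used [3H]RTX (100 pM) plus graded competitor in DPBS with Ca2+/Mg2+ and BSA (0.25 mg/mL), at 37 °C for 60 min. Nonspecific binding was set with 100 nM unlabelled RTX. Membranes were pelleted after glycoprotein addition and scintillation-counted. Parameters came from Hill equation fits.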

[4] = biological target: T1, hTRPV1; conditions: read-out: IC50 reported for hTRPV1; cited from earlier work
[5] = biological target: T2, rTRPV1; assay: ^45Ca^2+ uptake in CHO-rTRPV1 cells; type: cell-based
Outline: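 CHO-rTRPV1 cells (Tet-Off) were induced for about 48 h without tetracycline. They were then exposed for 5 min at 37 °C to DMEM containing BSA (0.25 mg/mL), 45Ca2+ (37 kBq/mL) and increasing test compound. Agonism was referenced to 300 nM capsaicin, and antagonism was tested against 75 nM capsaicin. Cells were washed, lysed in RIPA buffer and scintillation-counted. Each point was the mean of four wells, fitted to the Hill equation.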

[6] = Plasma radiometabolites in mice; type: in vivo; conditions: mouse plasma
[7] = tested on: TRPV1 receptor; assay: Biodistribution in TRPV1^-/- mice; type: in vivo; conditions: 60 min p.i.
Outline: (§1)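 Male NMRI mice (32–43 g), either pretreated s.c. 1 h before tracer or TRPV1−/−. Tracer was diluted in saline (<10% ethanol) and ~9.25 MBq given via lateral tail vein under pentobarbital (60 mg/kg i.p.) or isoflurane (2% in O2). Mice were decapitated at 2, 10 or 60 min (n=4 per time point). Tissues and blood were weighed and gamma-counted, and trigeminal nerve-to-blood activity ratios calculated. Values are mean ± SEM.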

[8] = Distribution coefficient n-octanol/phosphate buffer pH 7.4; type: physicochemical; conditions: 1-octanol / 0.025 M phosphate buffer pH 7.4
Outline: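 HPLC-purified radiotracer (~37 MBq/mL in saline) was added to equal volumes of n-octanol and 0.025 M sodium phosphate buffer pH 7.4 (n=8). Tubes were vortexed for 1 min at room temperature and centrifuged at 3000 rpm for 10 min. Phase aliquots were weighed and gamma-counted. D was calculated as cpm/mL octanol over cpm/mL buffer, with volumes derived from mass and phase density.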

[9] = Biodistribution in control NMRI mice; type: in vivo; conditions: for % ID / % ID/g: control mice i.v.
Outline: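 Male NMRI mice (32–43 g) under pentobarbital (60 mg/kg i.p.) or isoflurane (2% in oxygen) received about 9.25 MBq of radiotracer in saline via a lateral tail vein. They were decapitated at 2, 10 or 60 min p.i. (n=4 per time point). Organs and blood were dissected, weighed and gamma-counted. %ID was organ cpm over total recovered cpm. Blood mass was taken as 7% of body mass.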

[10] = tested on: TRPV1 receptor; assay: Biodistribution in NMRI mice pretreated with BCTC or SB366791; type: in vivo; conditions: 60 min p.i.
Outline: as §1

[11] = Brain radiometabolites in mice; type: in vivo; conditions: mouse brain
[12] = read-out: antagonist activity (Ki), capsaicin 75 nM
[13] = control mice, pentobarbital, i.v.

T2 sequence (O35433 whole entry): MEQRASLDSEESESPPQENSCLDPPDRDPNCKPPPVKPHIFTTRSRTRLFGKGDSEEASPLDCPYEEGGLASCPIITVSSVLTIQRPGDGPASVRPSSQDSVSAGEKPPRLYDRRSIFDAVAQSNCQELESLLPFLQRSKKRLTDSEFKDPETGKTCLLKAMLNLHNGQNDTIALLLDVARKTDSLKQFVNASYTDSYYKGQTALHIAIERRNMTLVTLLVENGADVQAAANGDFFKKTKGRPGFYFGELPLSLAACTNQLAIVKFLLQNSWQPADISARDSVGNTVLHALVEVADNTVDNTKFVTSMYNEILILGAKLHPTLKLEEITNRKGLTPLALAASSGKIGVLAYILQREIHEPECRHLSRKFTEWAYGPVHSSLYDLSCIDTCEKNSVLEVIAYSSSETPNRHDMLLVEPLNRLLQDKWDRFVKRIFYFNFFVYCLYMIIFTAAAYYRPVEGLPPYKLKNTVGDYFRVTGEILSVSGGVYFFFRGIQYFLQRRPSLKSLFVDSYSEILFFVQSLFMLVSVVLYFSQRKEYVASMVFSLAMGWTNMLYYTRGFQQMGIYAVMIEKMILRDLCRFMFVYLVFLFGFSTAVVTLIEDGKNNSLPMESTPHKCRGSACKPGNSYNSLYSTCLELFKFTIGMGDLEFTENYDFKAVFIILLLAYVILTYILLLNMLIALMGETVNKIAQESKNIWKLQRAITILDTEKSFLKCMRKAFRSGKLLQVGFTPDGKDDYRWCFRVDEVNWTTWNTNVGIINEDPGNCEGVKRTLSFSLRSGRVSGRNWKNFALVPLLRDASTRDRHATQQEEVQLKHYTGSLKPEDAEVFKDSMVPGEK
T1 sequence (Q8NER1 whole entry): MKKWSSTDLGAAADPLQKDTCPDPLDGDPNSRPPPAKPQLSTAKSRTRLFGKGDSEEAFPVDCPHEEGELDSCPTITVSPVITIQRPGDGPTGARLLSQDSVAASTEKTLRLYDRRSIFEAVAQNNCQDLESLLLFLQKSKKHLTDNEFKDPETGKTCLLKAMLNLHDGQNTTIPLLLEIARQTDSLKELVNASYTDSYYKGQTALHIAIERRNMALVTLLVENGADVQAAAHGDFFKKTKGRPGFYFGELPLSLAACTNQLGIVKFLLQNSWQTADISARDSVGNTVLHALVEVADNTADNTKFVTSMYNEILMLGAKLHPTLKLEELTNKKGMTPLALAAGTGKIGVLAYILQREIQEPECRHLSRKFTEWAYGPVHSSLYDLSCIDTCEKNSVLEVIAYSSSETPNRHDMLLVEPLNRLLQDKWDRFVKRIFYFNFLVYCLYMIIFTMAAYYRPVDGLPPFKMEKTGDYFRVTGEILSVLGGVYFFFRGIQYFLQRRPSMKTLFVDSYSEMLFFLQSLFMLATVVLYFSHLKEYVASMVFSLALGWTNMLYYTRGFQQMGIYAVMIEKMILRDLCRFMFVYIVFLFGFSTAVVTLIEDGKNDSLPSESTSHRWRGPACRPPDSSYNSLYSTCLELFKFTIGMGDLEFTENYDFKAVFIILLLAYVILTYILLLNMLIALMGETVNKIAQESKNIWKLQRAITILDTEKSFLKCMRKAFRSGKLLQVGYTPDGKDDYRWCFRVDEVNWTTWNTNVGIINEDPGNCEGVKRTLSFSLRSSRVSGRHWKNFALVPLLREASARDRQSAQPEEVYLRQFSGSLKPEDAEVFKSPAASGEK

## COc1cccc(NC(=O)/C=C/c2ccc(Cl)cc2)c1 [SB366791, N-(3-methoxyphenyl)-4-chlorocinnamide]
[1]; agonism assay
  agonist effects: No agonist effects were observed
[1]; [12]
  Ki: 197 ± 17 nM
[2]
  Kd: 280 ± 56 nM
[3]
  Kd: 780 ± 140 nM
[4]
  IC50: 5.7 nM
[5]; agonism assay
  agonist effects: No agonist effects were observed
[5]; [12]
  Ki: 334 ± 17 nM

## [11CH3]Oc1cccc(NC(=O)/C=C/c2ccc(Cl)cc2)c1 [[^11C]SB366791]
[6]; 2 min after i.v. injection
  intact tracer in plasma, of recovered radioactivity: 52.0±3.0%
[6]; 2 min p.i.
  radiometabolites in plasma: 48.0%±3.0
[6]; 10 min p.i.
  radiometabolites in plasma: 82.4%±1.9
[7]
  trigeminal nerve-to-blood activity ratio: 0.8
[8]
  log D: 3.5±0.1
[9]; Bladder+urine, 2 min p.i.
  % ID: 0.2±0.1 % ID
[9]; Bladder+urine, 10 min p.i.
  % ID: 8.0±2.5 % ID
[9]; Bladder+urine, 60 min p.i.
  % ID: 25.9±12.0 % ID
[9]; Blood, 2 min p.i.
  % ID: 9.9±1.0 % ID
  % ID/g: 3.6±0.4 % ID/g
[9]; Blood, 10 min p.i.
  % ID: 6.9±0.5 % ID
  % ID/g: 2.6±0.2 % ID/g
[9]; Blood, 60 min p.i.
  % ID: 2.3±0.2 % ID
  % ID/g: 0.8±0.1 % ID/g
[9]; Bone, 2 min p.i.
  % ID/g: 1.5±0.2 % ID/g
[9]; Bone, 10 min p.i.
  % ID/g: 1.2±0.4 % ID/g
[9]; Bone, 60 min p.i.
  % ID/g: 0.9±0.2 % ID/g
[9]; Carcass, 2 min p.i.
  % ID: 44.5±3.6 % ID
[9]; Carcass, 10 min p.i.
  % ID: 48.6±2.2 % ID
[9]; Carcass, 60 min p.i.
  % ID: 19.3±3.3 % ID
[9]; Cerebellum, 2 min p.i.
  % ID: 0.4±0.1 % ID
  % ID/g: 3.9±0.4 % ID/g
[9]; Cerebellum, 10 min p.i.
  % ID: 0.1±0.0 % ID
  % ID/g: 1.1±0.1 % ID/g
[9]; Cerebellum, 60 min p.i.
  % ID: 0.0±0.0 % ID
  % ID/g: 0.3±0.1 % ID/g
[9]; Cerebrum, 2 min p.i.
  % ID: 1.2±0.2 % ID
  % ID/g: 3.7±0.5 % ID/g
[9]; Cerebrum, 10 min p.i.
  % ID: 0.4±0.0 % ID
  % ID/g: 1.2±0.1 % ID/g
[9]; Cerebrum, 60 min p.i.
  % ID: 0.1±0.0 % ID
  % ID/g: 0.3±0.0 % ID/g
[9]; Heart, 2 min p.i.
  % ID: 0.9±0.1 % ID
  % ID/g: 5.0±1.0 % ID/g
[9]; Heart, 10 min p.i.
  % ID: 0.3±0.1 % ID
  % ID/g: 1.8±0.2 % ID/g
[9]; Heart, 60 min p.i.
  % ID: 0.1±0.0 % ID
  % ID/g: 0.6±0.0 % ID/g
[9]; Intestines, 2 min p.i.
  % ID: 8.9±0.6 % ID
[9]; Intestines, 10 min p.i.
  % ID: 13.0±1.5 % ID
[9]; Intestines, 60 min p.i.
  % ID: 33.8±6.2 % ID
[9]; Kidneys, 2 min p.i.
  % ID: 4.5±0.2 % ID
  % ID/g: 7.1±0.8 % ID/g
[9]; Kidneys, 10 min p.i.
  % ID: 5.0±1.0 % ID
  % ID/g: 7.9±1.2 % ID/g
[9]; Kidneys, 60 min p.i.
  % ID: 1.9±0.4 % ID
  % ID/g: 2.8±0.5 % ID/g
[9]; Liver, 2 min p.i.
  % ID: 28.6±2.5 % ID
  % ID/g: 14.2±2.5 % ID/g
[9]; Liver, 10 min p.i.
  % ID: 16.1±1.6 % ID
  % ID/g: 8.7±1.0 % ID/g
[9]; Liver, 60 min p.i.
  % ID: 8.9±3.2 % ID
  % ID/g: 4.6±2.1 % ID/g
[9]; Lungs, 2 min p.i.
  % ID: 1.5±0.4 % ID
  % ID/g: 4.5±0.3 % ID/g
[9]; Lungs, 10 min p.i.
  % ID: 0.9±0.2 % ID
  % ID/g: 2.7±0.1 % ID/g
[9]; Lungs, 60 min p.i.
  % ID: 0.5±0.2 % ID
  % ID/g: 1.6±1.0 % ID/g
[9]; Muscle, 2 min p.i.
  % ID/g: 1.2±0.3 % ID/g
[9]; Muscle, 10 min p.i.
  % ID/g: 1.3±0.2 % ID/g
[9]; Muscle, 60 min p.i.
  % ID/g: 0.4±0.1 % ID/g
[9]; Pancreas, 2 min p.i.
  % ID: 1.1±0.1 % ID
  % ID/g: 5.4±0.9 % ID/g
[9]; Pancreas, 10 min p.i.
  % ID: 0.6±0.1 % ID
  % ID/g: 2.7±0.2 % ID/g
[9]; Pancreas, 60 min p.i.
  % ID: 0.5±0.2 % ID
  % ID/g: 2.0±0.5 % ID/g
[9]; Skin, 2 min p.i.
  % ID/g: 1.3±0.1 % ID/g
[9]; Skin, 10 min p.i.
  % ID/g: 2.4±0.3 % ID/g
[9]; Skin, 60 min p.i.
  % ID/g: 1.1±0.3 % ID/g
[9]; Spleen, 2 min p.i.
  % ID: 0.6±0.2 % ID
  % ID/g: 4.0±0.8 % ID/g
[9]; Spleen, 10 min p.i.
  % ID: 0.2±0.0 % ID
  % ID/g: 2.0±0.2 % ID/g
[9]; Spleen, 60 min p.i.
  % ID: 0.2±0.0 % ID
  % ID/g: 1.4±0.3 % ID/g
[9]; Stomach, 2 min p.i.
  % ID: 1.4±0.2 % ID
[9]; Stomach, 10 min p.i.
  % ID: 2.0±0.7 % ID
[9]; Stomach, 60 min p.i.
  % ID: 1.8±0.7 % ID
[9]; Trigeminal nerve, 2 min p.i.
  % ID: 0.02±0.00 % ID
  % ID/g: 4.2±0.4 % ID/g
[9]; Trigeminal nerve, 10 min p.i.
  % ID: 0.01±0.00 % ID
  % ID/g: 3.4±0.2 % ID/g
[9]; Trigeminal nerve, 60 min p.i.
  % ID: 0.01±0.00 % ID
  % ID/g: 2.9±0.7 % ID/g
[9]; control mice, 2 min after injection
  total brain uptake: 1.6 % ID
[9]; control mice, 60 min p.i.
  total brain uptake: 0.1 % ID
[9]; control mice, isoflurane 2% in oxygen compared with pentobarbital 60 mg/kg i.p.
  SUV in trigeminal nerve, isoflurane versus pentobarbital anaesthesia: remarkable lower
[9]; [13]
  blood 2 min/60 min ratio: 4.3
  trigeminal nerve 2 min/60 min ratio: 1.5
[10]; mice pretreated with BCTC 10 mg/kg s.c. 1 h before tracer
  trigeminal nerve-to-blood activity ratio: 1.0
[10]; mice pretreated with SB366791 10 mg/kg s.c. 1 h before tracer
  trigeminal nerve-to-blood activity ratio: 1.3
[11]; 2 min after injection
  intact tracer in brain, of total recovered radioactivity: 85.6%±3.7
[11]; 10 min after injection
  intact tracer in brain, of total recovered radioactivity: 67.2%±0.7
